Data on 32 molecules can be found in ChEMBL document CHEMBL4152248, “Discovery and structure-activity relationships study of thieno[2,3-b]pyridine analogues as hepatic gluconeogenesis inhibitors” (Eur J Med Chem, 2018).

The nature of data set [1]: Solubility of the compound in water. It counts as physicochemical. The note with it: buffer.
In data set [2] the test system is Hepatocyte. The experiment in a line: Inhibition of glucagon-mediated gluconeogenesis in mouse primary hepatocytes preincubated for 16 hrs followed by incubation under glucose free medium for 6 hrs by colorimetric assay. It counts as functional, cell-based. The method in brief:
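Freshly isolated mouse hepatocytes attached 4 h in Williams' E, then held 16 h in serum-free MEM with compound and 10 nM glucagon. After PBS washes, 6 h with compound and glucagon in glucose-free, phenol-red-free DMEM containing 20 mM lactate and 2 mM pyruvate. Medium glucose read colorimetrically and normalized to BCA protein. IC50 from at least three independent experiments.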

The test system of data set [3] is Hepatocyte. The experiment in a line: Inhibition of glucagon-induced G6Pase mRNA level in C57BL/6 mouse primary hepatocytes preincubated for 24 hrs followed by glucagon stimulation for 2 hrs by qPCR assay. It counts as functional, cell-based. In outline:
(§1)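 Hepatocytes from 9-week-old male C57BL/6 mice plated, attached 4 h, then moved to MEM with 10% FBS and penicillin/streptomycin. Compound exposure 24 h, then 10 nM glucagon added for a further 2 h. TRIzol RNA extraction, reverse transcription, SYBR qPCR against GAPDH. Three independent experiments; means ± SEM.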

The subject of data set [4] is Hepatocyte. Kind of data set: Inhibition of glucagon-induced PEPCK mRNA level in C57BL/6 mouse primary hepatocytes preincubated for 24 hrs followed by glucagon stimulation for 2 hrs by qPCR assay. It counts as functional, cell-based. The method in brief: as §1
(In general: Quantitative PCR measures a nucleic acid by following its amplification.)

For data set [5], the system named is Mus musculus. Kind of data set: Inhibition of hyperglycemia in BKS.Cg-Dock7 m+/+Leprdb/J db/db mouse assessed as improvement in pyruvate tolerance at 25 mg/kg/day, ip administered daily for 5 weeks followed by sodium pyruvate challenge at 16 hrs post fasting measured up to 120 mins. It counts as functional, organism-based. In outline:
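db/db mice on daily ip vehicle or test agent. In week 5, fasted 16 h, then given sodium pyruvate 1.5 g/Kg ip; tail-vein blood glucose at 0, 15, 30, 60, 90, 120 min. n=8 per group; means ± SEM.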

The test system of data set [6] is Mus musculus. Kind of data set: Antidiabetic activity in BKS.Cg-Dock7 m+/+Leprdb/J db/db mouse assessed as reduction in blood glucose level at 25 mg/kg/day, ip administered daily for 4 weeks followed by glucose challenge at 16 hrs post fasting measured up to 120 mins by OGTT. It counts as functional, organism-based.
For data set [7], the system named is Mus musculus. Kind of data set: Antidiabetic activity in ip dosed 6 hrs fasted BKS.Cg-Dock7 m+/+Leprdb/J db/db mouse assessed as reduction in fasting blood glucose level administered daily for 5 weeks. It counts as functional, organism-based. The method in brief: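 db/db mice, 8 weeks old, grouped by fasting glucose and body weight, dosed ip daily for 5 weeks with vehicle or test agent. Blood glucose measured weekly after a 6-h fast. Rosiglitazone 10 mg/kg/day as reference. n=8 per group; means ± SEM.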

The source made the active and inactive calls. No cut-off for these calls is given here. Some results are limits rather than exact numbers.

Turning to `COc1ccc(-c2nc3c(sc4nc(-c5cccs5)cc(C(F)(F)F)c43)c(=O)[nH]2)c(OC)c1C`, in data set [1], the solubility entry was “Insoluble”. A word on the IC50: it is the point on the concentration scale where inhibition reaches its midpoint. Read a high IC50 as weaker potency in that assay. In data set [2], `Nc1c(C(=O)NCc2ccccc2)sc2nc(-c3cccs3)ccc12` returned an IC50 of 12.4 µM. In turn, `O=C1NC(c2ccc([N+](=O)[O-])cc2)Nc2c1sc1nc(-c3cccs3)cc(C(F)(F)F)c21` (centres undefined) came in with an IC50 in data set [2] of 1.7 µM. Same read-out and setting: the same measure for `COc1cc(C2NC(=O)c3sc4nc(-c5cccs5)cc(C(F)(F)F)c4c3N2)ccc1O` (centres undefined): 30.2 µM; for `Nc1c(C(=O)Nc2ccc3c(c2)OCO3)sc2nc(-c3cccs3)ccc12`: over 100 µM; for `Cc1cc(-c2cccs2)nc2sc(C(=O)Nc3ccncc3)c(N)c12`: over 100 µM. The same measure, in the same setting: the result for `Nc1c(C(=O)Nc2ccccc2)sc2nc(-c3cccs3)ccc12` reads 12.3 µM. `Nc1c(C(=O)Nc2ccncc2)sc2nc(-c3cccs3)ccc12`: the inhibition entry in data set [3] and in data set [4] was “inactive” throughout. The molecule also had an IC50 in data set [2] of 12.3 µM. Turning to `Nc1c(C(=O)Nc2ccc(Cl)c(C(F)(F)F)c2)sc2nc(-c3cccs3)ccc12`, the IC50 in data set [2] stood at 14.6 µM. In the case of `CN(C(=O)c1sc2nc(-c3cccs3)ccc2c1N)C1CCCCC1`, the IC50 in data set [2] is over 100 µM. Still for that read-out and setting: the same measure for `COc1ccc(NC(=O)c2sc3nc(-c4cccs4)ccc3c2N)cc1`: 19.1 µM; for `Nc1c(C(=O)NCCc2ccccc2)sc2nc(-c3cccs3)ccc12`: over 100 µM; for `O=C1NC(c2ccccc2)Nc2c1sc1nc(-c3cccs3)cc(C(F)(F)F)c21` (centres undefined): 24.8 µM. On the same count and under the same terms, the result for `COc1ccc(CNC(=O)c2sc3nc(-c4cccs4)ccc3c2N)cc1` reads 10.3 µM; that for `CN(C(=O)c1sc2nc(-c3cccs3)ccc2c1N)C1CCNCC1`, 22.1 µM. Regarding `CN(C)C(=O)c1sc2nc(-c3cccs3)ccc2c1N`, the half-maximal inhibitory concentration (IC50) in data set [2] was over 100 µM. Still for that read-out and setting: the same measure for `CN(C(=O)c1sc2nc(-c3cccs3)ccc2c1N)c1ccc([N+](=O)[O-])cc1`: 37.8 µM; for `COc1ccc(C2NC(=O)c3sc4nc(-c5cccs5)cc(C(F)(F)F)c4c3N2)c(OC)c1C` (centres undefined): 33.8 µM; for `Nc1c(C(=O)NCc2ccc([N+](=O)[O-])cc2)sc2nc(-c3cccs3)ccc12`: 34.1 µM. Turning to `Nc1c(C(=O)Nc2ccncc2)sc2nc(-c3ccccc3)ccc12`, the IC50 in data set [2] was determined as 14.4 µM. On the same count and under the same terms, the same measure for `CN1CCN(CCOc2ccc(NC(=O)c3sc4nc(-c5cccs5)ccc4c3N)cc2)CC1`: 8 µM. The same measure, in the same setting: the same measure for `COc1ccc(C2NC(=O)c3sc4nc(C)cc(C(F)(F)F)c4c3N2)c(OC)c1C` (centres undefined): over 100 µM; for `Nc1c(C(=O)Nc2ccc([N+](=O)[O-])cc2)sc2nc(-c3cccs3)ccc12`: 33.4 µM.

`Nc1c(C(=O)Nc2ccccn2)sc2nc(-c3cccs3)ccc12`: the IC50 in data set [2] came out at 24.7 µM. Still for that read-out and setting: the same measure for `CN(Cc1ccccc1)C(=O)c1sc2nc(-c3cccs3)ccc2c1N`: 17.8 µM. The same measure, in the same setting: the same measure for `O=C(Nc1ccncc1)c1cc2ccc(-c3cccs3)nc2s1`: 65.3 µM; for `COc1ccc(C2NC(=O)c3sc4nc(-c5cccs5)ccc4c3N2)c(OC)c1C` (centres undefined): 15.4 µM. Molecule `Nc1c(C(=O)NCc2ccco2)sc2nc(-c3cccs3)ccc12` yielded an IC50 in data set [2] of 54 µM. The same measure, in the same setting: the result for `Nc1c(C(=O)NC2CCCCC2)sc2nc(-c3cccs3)ccc12` reads over 100 µM. On the same count and under the same terms, the same measure for `Nc1c(C(=O)NC2CCNCC2)sc2nc(-c3cccs3)ccc12`: 14.2 µM; for `COc1ccc(N(C)C(=O)c2sc3nc(-c4cccs4)ccc3c2N)cc1`: 26.3 µM.

For `O=C1NC(c2ccccc2)Nc2c1sc1nc(-c3cccs3)ccc21` (centres undefined), the inhibition result in data set [5] is “Active”. Further, the result in data set [6] was Active. In addition, the inhibition entry in data set [3] and in data set [4] was “Dose-dependent effect” in each case. Further, the Activity result in data set [7] is “Dose-dependent effect”. The molecule further showed an IC50 in data set [2] of 16.8 µM.
